Published values collected from several papers.
Each line is one published result; the experiments were not run side by side.
Target: Mitogen-activated protein kinase kinase kinase 4 (MAP3K4, Homo sapiens, UniProt Q9Y6R4)

| SMILES | assay | setting | endpoint | value |
| --- | --- | --- | --- | --- |
| N#Cc1ccc(NC(=O)Nc2ccccc2)cc1 | cell-free assay, competition with immobilised ligand | 25 µM | remaining binding | 77% |
| CO[C@@H]1[C@H](N(C)C(=O)c2ccccc2)C[C@H]2O[C@]1(C)n1c3ccccc3c3c4c(c5c6ccccc6n2c5c31)C(=O)NC4 | enzyme activity, inhibitor | 1 µM | inhibition | 4% |
| Cc1ccc(NC(=O)c2ccnc(C(F)(F)F)c2)cc1-c1cc(OCCO)nc(N2CCOCC2)c1 | binding, competition with immobilised ligand | 1 µM | remaining binding | 90% |
| C#Cc1cnc(Nc2ccnc(CO)c2)nc1Nc1ccccc1S(C)(=O)=NC#N (centres unmarked) | cell-free assay | 1 µM | remaining signal | 86% |
| CCCCC(=O)Nc1ccc(-c2ccc3ncn(CCC)c(=O)c3c2)cn1 | binding, competition with immobilised ligand | 0.5 µM | remaining binding | 76% |
| C[C@H]1CC[C@H](n2c3cnccc3c3cnc(Nc4ccc5c(n4)CCN(C(=O)CO)C5)nc32)CC1 | binding, competition with immobilised ligand | 1 µM | remaining binding | 100% |
| CC#CC(=O)N1CCC[C@H]1c1nc(-c2ccc(C(=O)Nc3ccccn3)cc2)c2c(N)nccn12 | enzyme activity, inhibitor | 1 µM | inhibition | 19% |
| C1=C/COCc2cc(ccc2OCCN2CCCC2)Nc2nccc(n2)-c2cccc(c2)COC/1 | binding | 0.1 µM | remaining binding | 100% |
